Data on 5 compounds can be found in ChEMBL document CHEMBL4038321, “Design, Synthesis, and Pharmacokinetics of a Bone-Targeting Dual-Action Prodrug for the Treatment of Osteoporosis” (J Med Chem, 2017).

Data set [1] has as its target T1, cathepsin K (Homo sapiens, UniProt P43235).
T1 sequence (P43235 whole entry): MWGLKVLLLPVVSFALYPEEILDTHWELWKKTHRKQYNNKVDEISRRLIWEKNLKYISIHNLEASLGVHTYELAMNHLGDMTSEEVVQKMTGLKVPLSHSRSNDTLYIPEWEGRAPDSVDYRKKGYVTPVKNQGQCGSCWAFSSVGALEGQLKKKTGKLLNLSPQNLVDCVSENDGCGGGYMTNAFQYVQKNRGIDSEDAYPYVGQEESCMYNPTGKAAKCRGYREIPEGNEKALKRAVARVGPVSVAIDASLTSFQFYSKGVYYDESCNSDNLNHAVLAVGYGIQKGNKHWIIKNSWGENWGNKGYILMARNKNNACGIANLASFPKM
Briefly: Substrate activity at recombinant human cathepsin K expressed in Escherichia coli assessed as compound cleavage at 100 uM after 1 hr by HPLC analysis. In kind it is ADME. The settings on record: read-out: Drug degradation. The gist of the method: (§1)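 Human procathepsin K, recombinant from E. coli, was activated for 40 min at room temperature in 50 mM NaOAc-HOAc with 200 mM NaCl, pH 4.1. Final assay had 0.2 µM enzyme in 50 mM MES pH 5.5, 2 mM EDTA, 4 mM DTT and 0.15% chondroitin sulfate. Conjugates or the standard substrate Cbz-Leu-Arg-AMC were at 100 µM. Incubation was at 37 °C with HPLC at UV 240 nm; cleavage was taken from release of 4-aminobenzyl alcohol and its DTT adduct.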

The nature of data set [2]: Stability in rat plasma assessed as parent compound remaining at 100 uM measured after 24 hrs by HPLC analysis (reference value: 49 to 86%). Type of data set: ADME, cell-free. The note with it: read-out: Stability.
A short description of data set [3]: Stability in rat plasma assessed as parent compound remaining at 100 uM measured after 1 hr by HPLC analysis (reference value: 49 to 86%). In kind it is ADME, cell-free. The note with it: read-out: Stability.
Data set [4] can be described thus: Stability in rat serum assessed as parent compound remaining at 100 uM measured after 4 hrs by HPLC analysis (reference value: 93 to 97%). Type of data set: ADME, cell-free. The settings on record: read-out: Stability.
The nature of data set [5]: Stability in rat serum assessed as parent compound remaining at 100 uM measured after 24 hrs by HPLC analysis (reference value: 93 to 97%). The settings on record: read-out: Stability. In kind it is ADME, cell-free.
Data set [6] concerns the target T1, cathepsin K. Briefly: Substrate activity at recombinant human cathepsin K expressed in Escherichia coli assessed as compound cleavage at 100 uM after 3 hrs by HPLC analysis. In kind it is ADME. The note with it: read-out: Drug degradation. Summed up: as §1
Data set [7] can be described thus: Stability in rat serum assessed as parent compound remaining at 100 uM measured after 2 hrs by HPLC analysis (reference value: 93 to 97%). Type of data set: ADME, cell-free. The note with it: read-out: Stability.
The target of data set [8] is T2, cathepsin K (Rattus norvegicus, UniProt O35186).
T2 sequence (O35186 whole entry): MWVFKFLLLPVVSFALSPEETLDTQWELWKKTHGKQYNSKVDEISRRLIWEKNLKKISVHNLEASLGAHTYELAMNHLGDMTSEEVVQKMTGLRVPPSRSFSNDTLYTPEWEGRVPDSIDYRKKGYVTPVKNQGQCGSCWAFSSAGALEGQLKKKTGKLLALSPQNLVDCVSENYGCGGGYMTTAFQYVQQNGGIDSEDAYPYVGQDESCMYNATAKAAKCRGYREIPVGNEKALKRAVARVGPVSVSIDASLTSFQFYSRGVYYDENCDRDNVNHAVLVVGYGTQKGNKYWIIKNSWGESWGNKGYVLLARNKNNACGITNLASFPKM
The data set is described as follows: Substrate activity at recombinant rat cathepsin K expressed in Escherichia coli assessed as compound cleavage at 100 uM after 1 hr by HPLC analysis. The note with it: read-out: Drug degradation. In kind it is ADME. Summed up:
(§2)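 Rat cathepsin K was recombinant, expressed in E. coli, and used at 0.2 µM final in 50 mM MES pH 5.5 with 2 mM EDTA, 4 mM DTT and 0.15% chondroitin sulfate. Conjugates or the standard substrate Cbz-Leu-Arg-AMC were at 100 µM and incubated at 37 °C. Aliquots were run by HPLC at UV 240 nm. Cleavage was calculated from the appearance of 4-aminobenzyl alcohol plus its DTT-trapped adduct.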

The nature of data set [9]: Stability in rat plasma assessed as parent compound remaining at 100 uM measured after 2 hrs by HPLC analysis (reference value: 49 to 86%). In kind it is ADME, cell-free. The settings on record: read-out: Stability.
The nature of data set [10]: Stability in rat serum assessed as parent compound remaining at 100 uM measured after 1 hr by HPLC analysis (reference value: 93 to 97%). The settings on record: read-out: Stability. In kind it is ADME, cell-free.
Data set [11] has as its target T2, cathepsin K. Briefly: Substrate activity at recombinant rat cathepsin K expressed in Escherichia coli assessed as compound cleavage at 100 uM after 20 hrs by HPLC analysis. Type of data set: ADME. The settings on record: read-out: Drug degradation. Summed up:
as §2

The target in data set [12] is T2, cathepsin K. The data set is described as follows: Substrate activity at recombinant rat cathepsin K expressed in Escherichia coli assessed as compound cleavage at 100 uM after 2 hrs by HPLC analysis. In kind it is ADME. The note with it: read-out: Drug degradation. The gist of the method:
as §2

The target of data set [13] is T1, cathepsin K. Briefly: Substrate activity at recombinant human cathepsin K expressed in Escherichia coli assessed as compound cleavage at 100 uM after 2 hrs by HPLC analysis. The note with it: read-out: Drug degradation. In kind it is ADME. Summed up:
as §1

Data set [14] can be described thus: Stability in rat plasma assessed as parent compound remaining at 100 uM measured after 4 hrs by HPLC analysis (reference value: 49 to 86%). Type of data set: ADME, cell-free. The settings on record: read-out: Stability.
Data set [15] concerns Bone. Briefly: Drug uptake in Sprague-Dawley rat bone at 1 mg/kg, iv after 6 hrs. In kind it is ADME, organism-based, Bone element. The settings on record: in vivo.
Data set [16] has as its system Bone. Briefly: Half life in iv dosed Sprague-Dawley rat bone administered as single dose using radiolabeled compound. Type of data set: ADME, organism-based, Bone element. The settings on record: in vivo. The gist of the method:
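Female Sprague Dawley rats, about 13 weeks old on receipt, got a single tail-vein bolus of 5.0 mg/kg conjugate. The dose held 8.90 µCi [3H] and 1.77 µCi [14C] label, in 10% poloxamer 188 brought to pH 8.0 with NaHCO3 and diluted 1:1 with PBS. Groups of 3 were killed at 6 h and 1, 7, 14 and 28 days. Femurs were oxidized and counted, with skeleton taken as 8% of body weight, and label loss from bone gave half-times.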

The test system of another data set is Plasma. The data set is described as follows: Drug metabolism in Sprague-Dawley rat plasma assessed as tritium label liberation in presence of bone powder. In kind it is ADME, cell-free. The gist of the method:
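Tritiated conjugate was incubated in rat plasma at 37 °C. At fixed times up to 24 h the mixture was stirred with bovine bone powder to adsorb intact conjugate and any cleaved bisphosphonate. The supernatant was then scintillation counted as unbound, liberated tritium.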

Data set [17] relates to Bone. Briefly: Drug uptake in Sprague-Dawley rat bone at 0.2 uci, iv administered as single dose using 14C-labeled compound after 4 hrs. The settings on record: in vivo. In kind it is ADME, organism-based, Bone element.
The nature of data set [18]: Solubility of the compound in phosphate buffer at 2 mg/ml. Type of data set: physicochemical. Summed up:
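Conjugate tested for dissolution at the dosing concentration of 2 mg/mL in PBS alone, then in PBS formulations containing surfactants (PEG400, Tween, Cremaphor). Solutions were judged by visual clarity (homogeneous versus cloudy).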

Turning to `CC(C)C[C@H](NC(=O)OCc1ccccc1)C(=O)N[C@@H](CCCNC(=N)N)C(=O)Nc1ccc(COC(=O)NCCCC(O)(P(=O)(O)O)P(=O)(O)O)cc1`, the metabolised at 1 h, 100 µM at cathepsin K [1] came out at 66%; at cathepsin K [8], 73%. For the same compound, the remaining at 24 h, 100 µM was 59% in data set [2] and 70% in [5]. For the same compound, the remaining at 1 h, 100 µM in [3] worked out at 78%; in data set [10] it was 97%. The remaining at 4 h, 100 µM amounted to 86% in [4] and 64% in data set [14]. In addition, at cathepsin K [6], the metabolised at 3 h, 100 µM turned out to be 79%. In addition, the remaining at 2 h, 100 µM in data set [7] came to 95%; in [9], 78%. Further, at cathepsin K [11], the metabolised at 20 h, 100 µM was determined as 95%. The results for the metabolised at 2 h, 100 µM at cathepsin K [12] and at cathepsin K [13] were 80% and 75%, respectively.
As to `N=C(N)NCCC[C@H](NC(=O)[C@@H]1CCCN1C(=O)OCc1ccccc1)C(=O)Nc1ccc(COC(=O)NCCCC(O)(P(=O)(O)O)P(=O)(O)O)cc1`, the metabolised at 1 h, 100 µM at cathepsin K [1] worked out at 90%; on cathepsin K [8] it was 5%. Moreover, the remaining at 24 h, 100 µM in [2] amounted to 65%; in [5] it was 69%. Further, the remaining at 1 h, 100 µM in data set [3] worked out at 95%; in [10] it was 89%. In addition, the remaining at 4 h, 100 µM was found to be 77% in [4] and 90% in data set [14]. The remaining at 2 h, 100 µM in data set [7] stood at 78%; in [9], 90%. For the same compound, at cathepsin K [11], the metabolised at 20 h, 100 µM is 52%. The metabolised at 2 h, 100 µM at cathepsin K [12] came out at 10%; at cathepsin K [13] it was 98%.
Compound `CCCCC[C@@H](/C=C/[C@H]1[C@H](O)CC(=O)[C@@H]1C/C=C\CCCC(=O)O)OC(=O)CSCCCC(P(=O)(O)O)P(=O)(O)O` yielded a Drug uptake with Bone [15] of 3.5%. In addition, the t1/2 in the data set with Bone [16] is 96 to 120 h. Besides, the Drug metabolism in the data set with Plasma is given as 15%.
In the data set on Bone [17], `CCCCC[C@H](O)/C=C/[C@H]1[C@H](O)CC(=O)[C@@H]1C/C=C\CCCC(=O)NCCCC(O)(P(=O)(O)O)P(=O)(O)O` had a Drug uptake of 15 %ID.
Consider `CCOC(=O)CCCCCCN1C(=O)CC[C@@H]1/C=C/[C@@H](OC(=O)Cc1ccc(COC(=O)N[C@@H](CC(C)C)C(=O)N[C@@H](CCCNC(=N)N)C(=O)Nc2ccc(COC(=O)NCCCC(O)(P(=O)(O)O)P(=O)(O)O)cc2)cc1)C(F)(F)c1ccccc1`, for which, in [18], the solubility result is “Insoluble”.
